Hits are enriched below; roughly 4.5% of the tested compounds scored in any of these assays.
CHO parental Ca: counter-screen: ATP calcium response change in parental CHO cells; parental CHO-K1, ATP-induced calcium, Fluo-8 fluorescence; inhibition, % at 5.6 µM; 0.63% of 330,000 active;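 active = inhibition above that plate's mean sample inhibition plus 3 SD, cut at about 26% in these data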;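 note: 0% = ATP-challenged DMSO wells and 100% = DMSO wells without ATP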
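Material: parental CHO cells / Compound: single nominal dose of 5.6 µM per compound / Signal: Fluo-8 fluorescence / Replicates: singlicate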
GPR7 antag: blocks human GPR7 receptor signaling. GPR7-expressing cells, fluorescence antagonist assay. inhibition, % at 4.4 µM. 1.1% of 290,000 active. AID 1861; in the data active = inhibition above about 16%, passing the limit was not always enough;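 note: cells stimulated with the agonist NPW; 0% = agonist with vehicle and 100% = vehicle without agonist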
Target sequence (P48145 whole entry, looked up): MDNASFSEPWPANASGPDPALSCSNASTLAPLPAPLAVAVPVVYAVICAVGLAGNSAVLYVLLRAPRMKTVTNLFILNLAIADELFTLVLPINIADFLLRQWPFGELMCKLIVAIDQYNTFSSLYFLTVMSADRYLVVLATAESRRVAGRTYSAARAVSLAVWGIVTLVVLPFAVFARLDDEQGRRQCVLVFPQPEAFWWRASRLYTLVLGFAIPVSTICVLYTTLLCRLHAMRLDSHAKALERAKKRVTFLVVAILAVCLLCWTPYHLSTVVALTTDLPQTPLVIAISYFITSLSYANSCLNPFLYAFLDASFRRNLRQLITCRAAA
OX1R antag-1: OX1R (human) antagonism | O43613 | OX1R-expressing cells, FRET antagonist read-out | inhibition, % at 6.6 µM | 1.8% of 330,000 active | AID 485270; in the data active = inhibition mostly above about 38%, no sharp cut-off; inactive = mostly below about 40%;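 note: 0% = agonist challenge alone and 100% = reference antagonist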
OX1R antag-2: antagonists of human orexin 1 receptor; inhibition, % at 5 µM; O43613; CHO/OX1R cells, Fluo-8 calcium fluorescence, orexin A; 0.43% of 330,000 active;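 active = inhibition above its plate's threshold, mean inhibition of all tested compounds on the plate plus 3 SD, cut at about 37% in these data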;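 note: 0% = orexin A challenge wells and 100% = SB-334867-A antagonist wells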
TAAR1 antagonist: antagonists of human TAAR1; Q96RJ0; CHO RD-HGA16 TAAR1, Fluo-8 calcium fluorescence, antagonist; inhibition, % at 3 µM; 1.5% of 360,000 active; AID 624466;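 active = inhibition above a per-plate cutoff, the mean inhibition of test compounds on that plate plus 3 SD, cut at about 49% in these data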;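 note: 0% = DMSO plus EC80 beta-PEA response and 100% = DMSO alone without agonist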
Target sequence (Q96RJ0 whole entry, looked up): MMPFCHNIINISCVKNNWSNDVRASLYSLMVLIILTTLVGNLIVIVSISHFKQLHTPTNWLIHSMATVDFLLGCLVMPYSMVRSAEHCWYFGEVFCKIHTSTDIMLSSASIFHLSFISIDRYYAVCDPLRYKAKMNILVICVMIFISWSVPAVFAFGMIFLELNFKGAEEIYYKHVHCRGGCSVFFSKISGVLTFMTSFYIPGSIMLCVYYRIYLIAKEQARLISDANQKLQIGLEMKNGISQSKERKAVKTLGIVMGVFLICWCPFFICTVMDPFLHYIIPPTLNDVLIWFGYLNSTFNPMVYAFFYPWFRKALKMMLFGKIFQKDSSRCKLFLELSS
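Test system – hTAAR1-expressing CHO RD-HGA16 cells, Gα16-coupled · Reagent – β-PEA at EC80 concentration, post-compound challenge · Compound dosing – 3 µM, single point · Timing – 140 s kinetic read after compound, 140 s after agonist · Detection – Fluo-8 intracellular calcium dye fluorescence, real-time kinetic reads · Control set – DMSO and EC80 PEA controls · Repeats – n of 1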
TAAR1 agonist: agonists of human TAAR1; activation, % at 3 µM; 0.99% of 360,000 active; CHO RD-HGA16 TAAR1, Fluo-8 calcium fluorescence; vehicle wells 0%, saturating PEA agonist 100%; Q96RJ0;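 active = activation above the mean activation of all test compounds in the run plus 3 SD, cut at about 38% in these data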
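Test system: RD-HGA16 (CHO) cells co-expressing Gα16 and hTAAR1; dosing: one-point dosing at 3 µM (nominal); timing: 17-24 h seeding, 75 min 37 °C dye, 30 min RT; signal: kinetic Fluo-8 calcium fluorescence; read-out basis: % activation relative to PEA EC100 response; controls: DMSO and PEA EC100; replicates: n 1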
OX1R HTRF conf: OX1R (human) antagonism, HTRF confirmed; AID 492964; shares compounds with OX1R antag-1; inhibition, % at 6.6 µM; 49% of 1,800 active; OX1R-expressing cells, HTRF antagonist assay; in the data active = inhibition above about 55%;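 note: CHO cells expressing OX1R stimulated with orexin A at about EC80; 0% = agonist challenge alone and 100% = reference antagonist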
CHO-K1 HTRF cnt: counter-screen for OX1R antagonists: effect in parental CHO-K1 cells. shares compounds with OX1R antag-1. HTRF counterscreen. 48% of 1,800 active. AID 493232. inhibition, % at 6.6 µM; in the data active = inhibition above about 17%;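 note: 0% = agonist challenge with vehicle and 100% = vehicle alone without agonist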
An asterisk follows results filed as active; x = no result given.

SMILES	CHO parental Ca	GPR7 antag	OX1R antag-1	OX1R antag-2	TAAR1 antagonist	TAAR1 agonist	OX1R HTRF conf	CHO-K1 HTRF cnt
O=c1[nH]c2cc([N+](=O)[O-])c(NCCO)c([N+](=O)[O-])c2[nH]1	-7	-13	124*	-19	4	5	89*	96*
CN1C(=O)C2C3c4ccccc4C(c4ccccc43)[C@@H]2C1=O (stereo partly drawn)	-3	0	9	-18	-6	4	x	x
CCOC(=O)c1cc2c(=O)n3ccccc3nc2n(CCOC)c1=NC(=O)c1ccncc1	-12	1	80*	-17	6	15	58*	52*
Cc1ccc(NC(=O)CCCNC(=O)c2ccc(Cl)cc2)c(O)c1	-7	-5	15	-24	-19	0	x	x
CCOC(=O)c1cc2c(=O)n3ccccc3nc2n(CC(C)C)c1=NC(=O)c1ccco1	-5	-2	117*	-32	11	14	54	40*
Nc1nc2ccccc2n1/N=C/c1ccc([N+](=O)[O-])s1	-4	-2	78*	-4	-11	31	27	27*
C[C@H]1COc2cc(N3CCCCC3)ccc2S(=O)(=O)N1	x	x	x	x	1	0	x	x
CC(=O)Nc1cccc(NC(=O)Nc2ccc(C(C)=O)cc2)c1	-13	-15	5	-9	0	5	x	x
CN(CCO)c1cc(N2CCN(C(=O)c3ccco3)CC2)c2nonc2c1[N+](=O)[O-]	3	12	107*	2	-6	0	43	48*
O=C(CCS(=O)(=O)c1cccc2nsnc12)N1CCN(C(=O)c2ccco2)CC1	6	-10	91*	-6	-6	-1	35	53*
Cc1cc(Nc2ccccc2)nc(-c2ccccc2O)n1	-18	-12	27	-6	16	17	x	x
COc1ccc(N2CCN(C(=O)CCc3ccc(S(=O)(=O)NCC(C)C)cc3)CC2)cc1	-4	2	7	-7	-8	16	x	x
CN(CCCS(=O)(=O)[O-])c1ccc(/C=C/c2ccc3ccccc3[n+]2C)cc1	x	-1	x	x	-14	2	x	x
c1ccc2c(-c3nc4ncccc4o3)cccc2c1	-18	-7	90*	-7	8	22	89*	10
CCCCN(C)c1c(C)nc2ccc(C(=O)Nc3cc(-c4ccccc4)ccc3OC)cn12	x	x	x	x	-22	-1	x	x
O=C(N/N=C/c1ccc([N+](=O)[O-])cc1)c1ccc2nc[nH]c2c1	0	-4	114*	-6	28	2	37	41*
O=C1[C@@H]2[C@H](C(=O)N1C[C@@H](COCc1ccccc1)Oc1cccc3c1S(=O)(=O)N(CCc1ccc(F)cc1)C[C@H](COCc1ccccc1)O3)[C@@H]1C=C[C@H]2C1	x	x	x	x	-7	3	x	x
CC(C)(C)C(=O)N1CCN(c2ccc(NC(=O)c3ccc([N+](=O)[O-])o3)cc2)CC1	-1	5	78*	-12	8	10	30	-12
CN(C1CCS(=O)(=O)C1)S(=O)(=O)c1cccc2nsnc12 (stereo not drawn)	-12	8	90*	-18	-1	10	49	41*
CCCC[n+]1ccc(-c2nc3ccc([N+](=O)[O-])cc3[nH]2)cc1	-5	-6	113*	-13	7	-2	56*	80*
CCOC(=O)Nc1nn(-c2ccc(C)cc2)c(=O)c(C#N)c1C	-5	-9	120*	4	-24	2	58*	61*
CC(=O)N1CCN(c2ccc([N+](=O)[O-])cc2C#N)CC1	4	-3	100*	4	13	8	38	47*
COc1cccc(C(=O)Nc2cccc(-c3nnc(-c4ccco4)o3)c2)c1	-22	-14	104*	-25	43	17	35	5
COc1cccc2oc3ccc(C#Cc4ccccn4)cc3c(=O)c12	-17	-12	85*	4	17	8	91*	0
COC(=O)C1=C(C)N(Cc2cccc(C(F)(F)F)c2)C(=NCc2ccc(C(F)(F)F)cc2)NC1c1ccc(Cl)cc1 (stereo not drawn)	x	x	x	x	31	13	x	x
SMILES	CHO parental Ca	GPR7 antag	OX1R antag-1	OX1R antag-2	TAAR1 antagonist	TAAR1 agonist	OX1R HTRF conf	CHO-K1 HTRF cnt
Cn1c(=O)c(=O)n(C)c2cc([N+](=O)[O-])c([N+](=O)[O-])cc21	-6	-15	115*	0	-35	7	43	63*
COc1cccc(/C=N/NC(=O)c2cnccn2)c1	-6	11	18	-6	-18	4	x	x
CCOC(=O)N1CCN(S(=O)(=O)c2cccc3nsnc23)CC1	-20	-4	82*	-27	-5	1	33	39*
Clc1cccc(/C=N\Nc2nccs2)c1	-28	-2	82*	-11	-14	17	19	-11
COc1ccc(C(=O)NNC(=O)c2ccncc2)cc1[N+](=O)[O-]	-1	-10	16	1	-16	2	x	x
CC(=O)Nc1ccc(S(=O)(=O)NCC2CC3CCC2C3)cc1 (stereo not drawn)	x	x	x	x	-14	11	x	x
COc1ccc(S(=O)(=O)Nc2ccccc2)cc1	-33	x	14	-17	7	3	x	x
COc1ccc(-n2ncc3c2CC(C)(C)CC3NC(=O)Cc2nonc2C)cc1 (stereo not drawn)	-8	-2	23	-18	-12	15	x	x
COC(=O)c1nc(C(=O)OC)c(C(=O)OC)nc1C(=O)OC	-12	-10	102*	-10	1	6	49	22*
Cc1ccc2cc3cc(C(=O)NCCN4CCOCC4)oc3nc2c1	-8	5	117*	-6	1	4	46	38*
O=C(NCCCN1CCCC1=O)c1sc2ccccc2c1Cl	-23	5	9	-18	-14	0	x	x
CCOC(=O)N/N=C\c1ccc([N+](=O)[O-])o1	11	3	78*	13	-18	0	50	79*
O=C(NCc1ccccc1)[C@@H]1CCCN1C(=O)[C@@H](NS(=O)(=O)c1ccc(F)cc1F)c1ccccc1	x	x	x	x	-20	0	x	x
O=C(Nc1ccc(O)c(-c2nc3ccccc3s2)c1)C1=COCCO1	-11	-6	88*	-5	29	2	46	15
CS(=O)(=O)c1ccc2nc(NC(=O)Nc3ccc(Cl)cc3)sc2c1	-8	5	24	3	27	22	x	x
CN(CC(=O)Nc1ccccc1Cl)C1CCS(=O)(=O)C1 (stereo not drawn)	0	x	4	-23	0	4	x	x

Assay outcomes as filed in PubChem BioAssay.
